# Bioassay records (PubChem BioAssay)
# A selection: hits, their analogues and other compounds. The true share with any hit is near 1.4%.
# NS3 helicase inh: HCV NS3 helicase inhibition; AID 1800; inhibition, % at 10.9 µM; NS3 helicase DNA unwinding, Cy5 molecular beacon fluorescence; actives 0.56% (n = 290,000);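 active means inhibition above the mean of all tested compounds plus 3 SD, set per campaign, cut at about 35% in these data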;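 further: 0% = DMSO wells and 100% = thioflavine S control wells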
#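 Compound dosing – single dose, 10.9 µM nominal final, DMSO 0.8% final · System – NS3 helicase fragment of HCV · Buffer or medium – MOPS pH 6.5, MgCl2, DTT, Tween20, BSA · Signal – Cy5 beacon fluorescence read at start and 1 h · Also added – annealed dual-labelled DNA beacon duplex, ATP-started · Schedule – 1 h at 25 °C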
# Fh CTSL1 inh: counter-screen for PFM18AAP inhibitors: inhibitors of F. hepatica cathepsin L1. actives 0.49% (n = 300,000). recombinant F. hepatica cathepsin L1, Z-Leu-Arg-MCA fluorescence. AID 1906. inhibition, % at 5.96 µM;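 active means inhibition above the mean of all tested compounds plus 3 SD, set per screening campaign, cut at about 17% in these data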;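 further: 0% = plate median of test compound wells and 100% = 1 µM Z-Phe-Ala-diazomethylketone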
# EBNA-1 inh: blocks EBNA-1 binding to DNA | actives 0.34% (n = 300,000) | EBNA-1 DNA binding, fluorescence polarization | AID 1950 | inhibition, % at 14.8 µM; in the data active means inhibition above about 28%
# ZTA counter: ZTA (EBV) inhibition in EBNA-1 counter-screen | P03206 | ZTA-DNA binding, fluorescence polarization | inhibition, % at 11 µM | actives 0.15% (n = 320,000) | AID 2234; in the data active means inhibition above about 33%
# Target sequence (P03206 whole entry, looked up): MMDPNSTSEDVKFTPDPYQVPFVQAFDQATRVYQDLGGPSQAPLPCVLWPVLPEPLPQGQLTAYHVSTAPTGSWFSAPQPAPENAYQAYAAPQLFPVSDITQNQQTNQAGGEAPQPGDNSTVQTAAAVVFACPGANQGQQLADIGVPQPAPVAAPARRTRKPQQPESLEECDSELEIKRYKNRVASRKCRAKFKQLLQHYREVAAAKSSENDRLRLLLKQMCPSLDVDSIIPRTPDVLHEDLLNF
# The depositor's hits bear a star; x = no result shown.
SMILES,NS3 helicase inh,Fh CTSL1 inh,EBNA-1 inh,ZTA counter
N#Cc1c(NC(=O)C2CC(c3ccccc3O)=NO2)sc2c1CCC2 (centres undefined),-5.3,-9.1,34.2*,-6.0
O=C1/C(=N\S(=O)(=O)c2cccs2)C([n+]2ccccc2)=C([O-])c2ccccc21,-0.5,25.5*,4.3,-18.1
CC(NC(=O)/C(C#N)=C/c1ccco1)c1ccccc1 (centres undefined),-1.1,36.1*,3.7,6.0
CCCNC(=O)Cc1c(OC)ccc2cc(Br)ccc12,-3.6,-1.0,5.9,-3.5
CC(NC(=O)COC(=O)c1ccc([N+](=O)[O-])s1)c1ccccc1 (centres undefined),3.4,33.0*,11.3,-12.1
O=C(NCCN1CCCCCC1)C1CCC(CNS(=O)(=O)c2cccc3cccnc23)CC1 (centres undefined),-81.0,38.9*,4.8,-15.3
CCOc1cc(N2CCOCC2)c(OCC)cc1NC(=O)CN1C(=O)NC(C)(C2CC2)C1=O (centres undefined),2.1,36.8*,-6.3,18.2
Cc1ccc(C(=O)COC(=O)CNC(=O)Cc2ccccc2)cc1[N+](=O)[O-],5.7,-12.8,4.9,2.9
CN1CCN(C2=C(Cl)C(=O)N(c3cccc(Cl)c3)C2=O)CC1,4.4,23.4*,-0.8,-6.0
C(=N\N1CCN(Cc2ccccc2)CC1)/c1ccc(-c2ccccc2)cc1,-3.1,17.4*,0.7,4.2
COc1cc(C(=O)Nc2c(C)cc(C)cc2C)c([N+](=O)[O-])cc1OC,-1.1,21.8*,-7.7,-21.1
CCCCOc1nc(N2CCOCC2)nc(C)c1[N+](=O)[O-],2.4,18.1*,-1.9,-2.5
CCOc1cc(N2CCOCC2)c(OCC)cc1NC(=O)CSc1n[nH]c(N)n1,3.7,21.1*,-13.2,-5.8
O=C1C(Cl)=C(NCCN2CCCCC2)C(=O)c2ccccc21,4.5,53.6*,3.8,-5.4
O=C(COC(=O)c1ccc([N+](=O)[O-])s1)NCc1ccc(F)cc1,-1.6,79.6*,2.6,2.4
O=C(O)CCCNc1cc(N2CCC3(CC2)OCCO3)c2noc3c2c1C(=O)c1ccccc1-3,37.2*,1.8,93.0*,143.1*
CC1(OC(=O)C2CCCC2)C(=O)C=C2C=C(c3ccsc3)N(Cc3ccco3)C=C2C1=O (centres undefined),x,22.1*,13.5,-17.1
CCOC(=O)c1c(C)c(-c2ccccc2)n(CC(=O)NCCC(C)C)c1C,17.5,88.8*,-4.1,0.0
O=C1CCCC(c2ccccc2)N1 (centres undefined),-5.4,-0.1,0.7,-16.6
C#CCOCCOCCOCCNc1nc(N2CCN(C(=O)CCCCCCCCCCNC(=O)[C@H](CO)n3cc(CCCCCN)nn3)CC2)nc(N2CCN(C(=O)CCCCCCCCCCNC(=O)[C@H](CCCN=C(N)N)n3cc(C[C@@H](C)CC)nn3)CC2)n1,x,-1.1,12.8,105.3*
O=C(COC(=O)c1cncc(Br)c1)Nc1nc(-c2ccc(F)cc2)cs1,-6.2,-8.4,25.4,2.3
CC(=O)c1cccc(NC(=O)CCCCCn2nnc3ccccc3c2=O)c1,20.3,x,x,x
NC(=S)N=Nc1ccc(NN=C(N)N)cc1,-20.3,45.9*,-0.5,-2.0
O=C1C(O)=C(O)C(=O)c2ccccc21,x,61.2*,6.8,-2.1
CCc1ccc(NC(=O)COc2ccc(Br)cn2)cc1,-8.1,0.6,-6.8,-9.1
SMILES,NS3 helicase inh,Fh CTSL1 inh,EBNA-1 inh,ZTA counter
Cc1ccc(NC(=O)CCN2C(=O)c3cccc4cccc(c34)C2=O)cc1,4.9,1.8,-16.0,-10.3
COc1ccc(Cl)cc1NC(=O)CN(C)C(=O)C1CCN(C(=O)Nc2ccccc2)CC1,x,x,x,3.1
O=C1C(c2ccccc2)=[N+]([O-])c2ccccc21,x,31.0*,-3.3,-10.9
Nc1nnnn1/N=C/c1ccccc1O,x,5.8,-5.9,-6.5
CCOC(=O)N1CCN(c2cc(NCCC(=O)O)c3c4c(onc24)-c2ccccc2C3=O)CC1,36.0*,21.3*,117.6*,176.9*
O=C(/C=C/c1ccco1)NC1CCCC1,1.7,58.8*,4.0,0.9
COc1ccc(N2CCN(C(=O)CCS(=O)(=O)c3cccc4nsnc34)CC2)cc1,-8.9,-8.4,-1.2,0.2
Cc1ccc2c(c1)N(S(=O)(=O)c1ccc(F)cc1)C(C(C)(C)C)CO2 (centres undefined),4.8,1.0,5.9,-2.3
OC(CNCc1ccco1)Cn1c2ccc(Br)cc2c2cc(Br)ccc21 (centres undefined),-13.3,1.9,-2.2,-15.8
COc1ccc(OC)c(C2C(C(=O)c3ccccc3)=C(C)Nc3nc4ccccc4n32)c1 (centres undefined),-2.6,2.8,13.8,20.6
CC1(c2ccccc2)NC(=O)N(CC(=O)Nc2ccccc2N2CCCC2)C1=O (centres undefined),x,18.4*,-2.5,4.9
CCOc1cc(N2CCOCC2)c(OCC)cc1NC(=O)COC(=O)[C@@H]1CCCN1S(=O)(=O)c1ccccc1F,-3.0,79.7*,-5.7,8.4
COc1ccccc1N1CCN(C(=O)c2cc3c(s2)CCC3)CC1,7.4,-4.3,2.9,15.9
O=C(O)c1ccc(NC(=S)NC(=O)c2ccc3ccccc3c2)cc1,9.7,3.9,-6.8,-2.7
COc1ccccc1NC(=O)COC(=O)c1ccc([N+](=O)[O-])s1,3.8,22.0*,3.0,-3.9
CCN1CCN(C(=O)/C=C/c2ccc(C(C)C)cc2)CC1,x,16.8*,-8.1,-20.6
CC(=O)Nc1ccc(NC(=O)N2CCCCC2)cc1,4.7,20.1*,-1.1,-8.7
O=C1c2ccccc2-c2onc3c(N4CCN(CCO)CC4)cc(N4CCN(C(=O)c5ccco5)CC4)c1c23,-16.8,1.1,9.0,27.8
COc1ccccc1NC(=S)N1CCc2cc(OC)c(OC)cc2C1,-3.8,-0.4,-3.3,-7.6
Cc1ccc(NC(=O)NC(=O)COc2ccccc2C(N)=O)c(C)c1,x,x,x,5.8
O=C1[C@H]2[C@@H](c3ccc(F)cc3)N3C(=O)N(c4cccc(Br)c4)C(=O)[C@@]3(Cc3ccccc3)[C@H]2C(=O)N1C1CCCCC1,x,-1.4,10.1,4.2
Cc1ccc(-n2ccnc(SCC(=O)NC3CCCCC3)c2=O)cc1F,x,25.3*,-3.8,-16.2
COc1cc(NC(=O)c2ccc(Br)o2)ccc1NC(=O)c1ccccc1Cl,-13.1,4.4,1.7,5.9
O=c1c2cc(Cl)ccc2nc(-c2ccc([N+](=O)[O-])cc2)n1O,-5.9,6.3,0.5,-5.9
Cc1cc(=O)n2nc(N3CCCC(C(=O)N4CCN(c5ccccc5)CC4)C3)sc2n1 (centres undefined),7.3,17.4*,9.1,-9.7
SMILES,NS3 helicase inh,Fh CTSL1 inh,EBNA-1 inh,ZTA counter
O=c1[nH]c(/C=C/c2ccc3c(c2)OCO3)c([N+](=O)[O-])c(=O)[nH]1,-2.9,0.1,-9.7,-5.5
O=C(CN(C(=O)c1csnn1)c1cccc2c1CCCC2)NCc1ccc(F)cc1,-6.0,0.4,-2.4,-5.2
COc1cc([C@@H]2c3cc4c(cc3[C@@H](O)[C@@H](CO)[C@@H]2CO)OCO4)cc(OC)c1O[Si](C)(C)C(C)(C)C,x,4.2,-5.2,33.6*
Cc1ccc(NC(=S)N2CCC(c3ccc(C)cc3)C2)cc1 (centres undefined),-9.1,53.8*,4.0,-0.2
CCCC1=NN2C(=N)/C(=C\c3ccc(SCc4ccco4)o3)C(=O)N=C2S1,25.0,11.8,49.9*,60.8*
C#CCOCCOCCOCCNc1nc(N2CCN(C(=O)[C@H]([C@@H](C)CC)n3cc([C@@H](N)Cc4ccc(O)cc4)nn3)CC2)nc(N2CCN(C(=O)[C@H](Cc3cc4ccccc4[nH]3)n3cc([C@@H](N)CC(C)C)nn3)CC2)n1,x,50.7*,-4.4,-2.4
